Experimental data reported in ChEMBL document CHEMBL1833854, “2,5-Disubstituted-1,3,4-oxadiazoles/thiadiazole as surface recognition moiety: design and synthesis of novel hydroxamic acid based histone deacetylase inhibitors” (Bioorg Med Chem Lett, 2011).

Experiments:
[1] = Antitumor activity against mouse EAC cells transplanted in Swiss albino mouse assessed as tumor weight inhibition in ascetic fluid at 0.2 mmol/kg, ip administered qd for 7 days measured on 8th day; format: functional; settings: Ehrlich, 168 h, read-out: GI
How it was run: (§1)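 Ehrlich ascites carcinoma cells (9 days old) were taken from a donor mouse into sterile isotonic saline and adjusted to 10 × 10⁶ cells/mL. Mice received 0.1 mL per 10 g ip on day 0. Compound in PBS pH 7.2 (0.1 mL/10 g) was given ip on days 1–7 at 24-h intervals; controls received vehicle only. On day 8, after 6 h fasting, peritoneal cells were counted and ascitic fluid weight was taken from body weight before and after fluid removal.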

Histone deacetylase 1 = Histone deacetylase 1 (Homo sapiens, UniProt Q13547); test: Inhibition of HDAC1 by fluorescent activity assay
Chain of Histone deacetylase 1 (Q13547 whole entry): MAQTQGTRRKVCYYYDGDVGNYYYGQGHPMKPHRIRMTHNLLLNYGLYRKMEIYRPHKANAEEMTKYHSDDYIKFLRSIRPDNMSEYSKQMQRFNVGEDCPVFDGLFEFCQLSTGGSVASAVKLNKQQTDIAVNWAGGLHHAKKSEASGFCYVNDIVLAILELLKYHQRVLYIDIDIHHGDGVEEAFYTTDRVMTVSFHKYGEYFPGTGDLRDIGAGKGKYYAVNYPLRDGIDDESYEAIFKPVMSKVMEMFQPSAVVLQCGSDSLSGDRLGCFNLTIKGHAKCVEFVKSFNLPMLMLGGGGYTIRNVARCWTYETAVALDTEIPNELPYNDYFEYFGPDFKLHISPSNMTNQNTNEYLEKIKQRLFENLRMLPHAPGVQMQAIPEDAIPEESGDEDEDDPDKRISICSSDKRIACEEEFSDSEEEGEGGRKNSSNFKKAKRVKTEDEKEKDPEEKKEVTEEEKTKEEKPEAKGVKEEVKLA

[2] = Antitumor activity against mouse EAC cells transplanted in Swiss albino mouse assessed as tumor cell inhibition in ascetic fluid at 0.2 mmol/kg, ip administered qd for 7 days measured on 8th day; format: functional; settings: Ehrlich, 168 h, read-out: GI; how it was run: as §1
HCT-116 = test: Antiproliferative activity against human HCT116 cells by MTT assay; format: functional, cell-based
[3] = Antitumor activity against mouse EAC cells transplanted in Swiss albino mouse assessed as tumor weight inhibition in ascetic fluid at 1 mg/kg, ip administered qd for 7 days measured on 8th day; format: functional; settings: Ehrlich, 168 h, route intraperitoneal, read-out: GI
How it was run: (§2)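 Swiss albino mice were inoculated ip on day 0 with 9-day-old Ehrlich ascites carcinoma cells from a donor mouse (10 × 10⁶ cells/mL in isotonic saline, 0.1 mL per 10 g). Mitomycin-C served as the standard at 1 mg/kg; controls received vehicle only. Mice were sacrificed on day 8 after 6 h without food and water. Peritoneal fluid cells were counted, and ascitic fluid weight came from body weight before and after draining the cavity.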

[4] = Antitumor activity against mouse EAC cells transplanted in Swiss albino mouse assessed as tumor cell inhibition in ascetic fluid at 1 mg/kg, ip administered qd for 7 days measured on 8th day; format: functional; settings: Ehrlich, 168 h, route intraperitoneal, read-out: GI; how it was run: as §2

O=C(NO)c1cnc(Nc2nnc(-c3ccccc3)s2)nc1
inhibition in vivo at 200 µmol/kg [1]: 14.2%
IC50 (Histone deacetylase 1): 8 nM
inhibition in vivo at 200 µmol/kg [2]: 29.5%
IC50 (HCT-116): 80 nM

O=C(NO)c1cnc(Nc2nnc(-c3ccc(F)cc3)o2)nc1
inhibition in vivo at 200 µmol/kg [1]: 24.1%
IC50 (Histone deacetylase 1): 9 nM
inhibition in vivo at 200 µmol/kg [2]: 16.4%
IC50 (HCT-116): 60 nM

CO[C@@]12[C@H](COC(N)=O)C3=C(C(=O)C(C)=C(N)C3=O)N1C[C@@H]1N[C@@H]12 [MITOMYCIN]
inhibition in vivo at 1 mg/kg [3]: 100%
inhibition in vivo at 1 mg/kg [4]: 100%

CN(C)c1ccc(-c2nnc(Nc3ncc(C(=O)NO)cn3)s2)cc1
inhibition in vivo at 200 µmol/kg [1]: 61.1%
IC50 (Histone deacetylase 1): 11 nM
inhibition in vivo at 200 µmol/kg [2]: 51.1%
IC50 (HCT-116): 200 nM

O=C(NO)c1cnc(Nc2nnc(-c3ccc(Cl)cc3)s2)nc1
inhibition in vivo at 200 µmol/kg [1]: 48.3%
IC50 (Histone deacetylase 1): 10 nM
inhibition in vivo at 200 µmol/kg [2]: 32%
IC50 (HCT-116): 160 nM

CN(C)c1ccc(-c2nnc(Nc3ncc(C(=O)NO)cn3)o2)cc1
inhibition in vivo at 200 µmol/kg [1]: 55.5%
IC50 (Histone deacetylase 1): 9 nM
inhibition in vivo at 200 µmol/kg [2]: 56.8%
IC50 (HCT-116): 200 nM
